Assay results from ChEMBL document CHEMBL1137515, “Alpha-diaminobutyric acid-linked hairpin polyamides” (Bioorg Med Chem, 2007).
One block for each compound: values may come before it.

How the values were obtained:
[1] = Binding affinity to pMFST5 overlapped extended O site
How it was run: (§1)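 Quantitative DNase I footprinting on the 301 bp 5′ end-labeled PCR product of plasmid pMFST5, using 1 pM to 100 nM polyamide across 11 lanes. DNA was incubated with polyamide or water for 12–16 h at room temperature before DNase I digestion. Equilibrium association constants (M−1) from binding isotherms are the mean of three experiments.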

[2] = Binding affinity to pMFST5 forward hairpin binding M site; how it was run: as §1
[3] = Binding affinity to pMFST ATGGTCA match site
How it was run: (§2)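 DNase I footprinting titrations on the 5′ end-labeled PCR product of the relevant plasmid (pMFST or pMFST2). DNA was equilibrated with polyamide or water (control) for 12–16 h at room temperature before DNase I cleavage. Binding isotherms gave equilibrium association constants (M−1), reported as the mean of three titrations.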

[4] = Binding affinity to pMFST AACGACT mismatch site A; how it was run: as §2
[5] = Binding affinity to pMFST TAGTCGT mismatch site B; how it was run: as §2
[6] = Binding affinity to pMFST TAGTGGT match site; how it was run: as §2
[7] = Binding affinity to pMFST ATATGGT mismatch site A; how it was run: as §2
[8] = Binding affinity to pMFST5 slipped extended S site; how it was run: as §1
[9] = Binding affinity to pMFST2 TAGGTGT match site; how it was run: as §2
[10] = Binding affinity to pMFST2 TAGGTCT mismatch site A; how it was run: as §2
[11] = Binding affinity to pMFST2 TAGCTGT mismatch site B; how it was run: as §2
[12] = Binding affinity to pMFST TAGCACA mismatch site B; how it was run: as §2

SMILES: CN(C)CCCNC(=O)CCNC(=O)c1cc(NC(=O)c2cc(NC(=O)c3cc(NC(=O)c4nc(NC(=O)[C@@H](CCN)NC(=O)c5cc(NC(=O)c6cc(NC(=O)c7nc(NC(=O)c8nccn8C)cn7C)cn6C)cn5C)cn4C)cn3C)cn2C)cn1C
Ka [1]: 4.7 10^9/M
Ka [2]: 9.8 10^9/M
Ka [3]: 4.4 10^9/M
Ka [4]: 1.5 10^8/M

SMILES: CN(C)CCCNC(=O)CCNC(=O)c1cc(NC(=O)c2cc(NC(=O)c3cc(NC(=O)c4nc(NC(=O)CNC(=O)c5cc(NC(=O)c6cc(NC(=O)c7nc(NC(=O)c8nccn8C)cn7C)cn6C)cn5C)cn4C)cn3C)cn2C)cn1C
Ka [1]: 5.9 10^8/M
Ka [2]: 7 10^8/M
Ka [8]: 1.3 10^9/M

SMILES: CN(C)CCCNC(=O)CCNC(=O)c1cc(NC(=O)c2cc(NC(=O)c3cc(NC(=O)c4cc(NC(=O)[C@@H](CCN)NC(=O)c5nc(NC(=O)c6cc(NC(=O)c7nc(NC(=O)c8nccn8C)cn7C)cn6C)cn5C)cn4C)cn3C)cn2C)cn1C
Ka [9]: 3 10^8/M
Ka [10]: 8.5 10^7/M

SMILES: CN(C)CCCNC(=O)CCNC(=O)c1cc(NC(=O)c2cc(NC(=O)c3cc(NC(=O)c4cc(NC(=O)[C@H](N)CCNC(=O)c5nc(NC(=O)c6cc(NC(=O)c7nc(NC(=O)c8nccn8C)cn7C)cn6C)cn5C)cn4C)cn3C)cn2C)cn1C
Ka [9]: 4.4 10^10/M
Ka [10]: 1.1 10^10/M
Ka [11]: 1.1 10^9/M

SMILES: CN(C)CCCNC(=O)CCNC(=O)c1cc(NC(=O)c2cc(NC(=O)c3cc(NC(=O)c4nc(NC(=O)[C@H](N)CCNC(=O)c5cc(NC(=O)c6cc(NC(=O)c7nc(NC(=O)c8nccn8C)cn7C)cn6C)cn5C)cn4C)cn3C)cn2C)cn1C
Ka [3]: 4.9 10^10/M
Ka [12]: 3.9 10^8/M
Ka ([4]; in the assay text read “mismatch site C” for “mismatch site A”): 1.8 10^10/M

Now from value to compound:

Ka [5]: 6.2 10^7/M
Ka [6]: 8 10^8/M
SMILES: CN(C)CCCNC(=O)CCNC(=O)c1cc(NC(=O)c2cc(NC(=O)c3cc(NC(=O)c4cc(NC(=O)[C@@H](CCN)NC(=O)c5nc(NC(=O)c6nc(NC(=O)CCNC(=O)c7nccn7C)cn6C)cn5C)cn4C)cn3C)cn2C)cn1C

Ka [5]: 6.2 10^9/M
Ka [7]: 9.9 10^8/M
Ka [6]: 4.3 10^10/M
SMILES: CN(C)CCCNC(=O)CCNC(=O)c1cc(NC(=O)c2cc(NC(=O)c3cc(NC(=O)c4cc(NC(=O)[C@H](N)CCNC(=O)c5nc(NC(=O)c6nc(NC(=O)CCNC(=O)c7nccn7C)cn6C)cn5C)cn4C)cn3C)cn2C)cn1C
